# Columns and labels:
# Type in all cases: functional
# [1] = test system: COLO 205; experiment: Anticancer activity against human COLO205 cells after 48 hrs by sulforhodamine B assay; conditions: COLO 205, 48 h
# Method in brief: (§1)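 Full 60-cell-line panel, compounds tested over a five-log dose range. Cells are preincubated on microtiter plates, the agent is added, and cultures run 48 h. The end point is sulphorhodamine B protein staining. GI50 is taken as the concentration giving 50% growth inhibition relative to untreated control cells.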
# [2] = test system: NCI-H322M; experiment: Anticancer activity against human NCI-H322M cells after 48 hrs by sulforhodamine B assay; method in brief: as §1
# [3] = test system: KM12; experiment: Anticancer activity against human KM12 cells after 48 hrs by sulforhodamine B assay; conditions: KM12, 48 h; method in brief: as §1
# [4] = test system: SF-268; experiment: Anticancer activity against human SF268 cells after 48 hrs by sulforhodamine B assay; conditions: SF-268, 48 h; method in brief: as §1
# [5] = test system: OVCAR-3; experiment: Anticancer activity against human OVCAR-3 cells after 48 hrs by sulforhodamine B assay; conditions: OVCAR-3, 48 h; method in brief: as §1
# [6] = test system: IGROV-1; experiment: Anticancer activity against human IGROV1 cells after 48 hrs by sulforhodamine B assay; conditions: IGROV-1, 48 h; method in brief: as §1
# [7] = test system: LOX IMVI; experiment: Anticancer activity against human LOXIMVI cells after 48 hrs by sulforhodamine B assay; method in brief: as §1
# [8] = test system: SF-539; experiment: Anticancer activity against human SF539 cells after 48 hrs by sulforhodamine B assay; conditions: SF-539, 48 h; method in brief: as §1
# [9] = test system: SF-268; experiment: Anticancer activity against human SF268 cells assessed as cell growth at 100 uM after 48 hrs by sulforhodamine B assay relative to control; conditions: SF-268, 48 h, read-out: Activity
# Method in brief: (§2)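 Three-cell-line prescreen (NCI-H460 lung, MCF7 breast, SF 268 CNS), each preincubated on microtiter plates. The agent is added at a single concentration and cultures are incubated 48 h. Growth is read by sulphorhodamine B protein staining and reported as percent growth of treated versus untreated control cells; negative values indicate cell kill.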
# [10] = test system: EKVX; experiment: Anticancer activity against human EKVX cells after 48 hrs by sulforhodamine B assay; method in brief: as §1
# [11] = test system: M14; experiment: Anticancer activity against human M14 cells after 48 hrs by sulforhodamine B assay; conditions: M14, 48 h; method in brief: as §1
# [12] = test system: DU-145; experiment: Anticancer activity against human DU145 cells after 48 hrs by sulforhodamine B assay; conditions: DU-145, 48 h; method in brief: as §1
# [13] = test system: NCI-H522; experiment: Anticancer activity against human NCI-H522 cells after 48 hrs by sulforhodamine B assay; conditions: NCI-H522, 48 h; method in brief: as §1
# [14] = test system: T47D; experiment: Anticancer activity against human T47D cells after 48 hrs by sulforhodamine B assay
# Method in brief: (§3)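 Cells from the 60-line full panel are preincubated on microtiter plates, then treated across a five-log dose range for 48 h. Growth is read with the protein-binding dye sulforhodamine B. GI50 is the concentration giving 50% growth inhibition relative to untreated control cells.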
# [15] = Anticancer activity against human Hs 578T cells after 48 hrs by sulforhodamine B assay; method in brief: as §1
# [16] = test system: K562; experiment: Anticancer activity against human K562 cells after 48 hrs by sulforhodamine B assay; conditions: K562, 48 h; method in brief: as §1
# [17] = test system: Malme-3M; experiment: Anticancer activity against human MALME-3M cells after 48 hrs by sulforhodamine B assay; method in brief: as §1
# [18] = test system: ACHN; experiment: Anticancer activity against human ACHN cells after 48 hrs by sulforhodamine B assay; method in brief: as §1
# [19] = test system: CAKI-1; experiment: Anticancer activity against human Caki1 cells after 48 hrs by sulforhodamine B assay; conditions: CAKI-1, 48 h; method in brief: as §1
# [20] = test system: SK-MEL-28; experiment: Anticancer activity against human SK-MEL-28 cells after 48 hrs by sulforhodamine B assay; conditions: SK-MEL-28, 48 h; method in brief: as §1
# [21] = test system: SNB-75; experiment: Anticancer activity against human SNB75 cells after 48 hrs by sulforhodamine B assay; conditions: SNB-75, 48 h; method in brief: as §3
# [22] = test system: MCF7; experiment: Anticancer activity against human MCF7 cells after 48 hrs by sulforhodamine B assay; conditions: MCF7, 48 h; method in brief: as §1
# [23] = test system: MDA-MB-231; experiment: Anticancer activity against human MDA-MB-231 cells after 48 hrs by sulforhodamine B assay; conditions: MDA-MB-231, 48 h; method in brief: as §1
# [24] = test system: SW-620; experiment: Anticancer activity against human SW620 cells after 48 hrs by sulforhodamine B assay; conditions: SW-620, 48 h; method in brief: as §3
# [25] = test system: SF-295; experiment: Anticancer activity against human SF295 cells after 48 hrs by sulforhodamine B assay; conditions: SF-295, 48 h; method in brief: as §1
# [26] = test system: SK-OV-3; experiment: Anticancer activity against human SKOV3 cells after 48 hrs by sulforhodamine B assay; conditions: SK-OV-3, 48 h; method in brief: as §1
# [27] = test system: UO-31; experiment: Anticancer activity against human UO31 cells after 48 hrs by sulforhodamine B assay; conditions: UO-31, 48 h; method in brief: as §3
# [28] = test system: HOP-62; experiment: Anticancer activity against human HOP62 cells after 48 hrs by sulforhodamine B assay; conditions: HOP-62, 48 h; method in brief: as §1
# [29] = test system: NCI-H226; experiment: Anticancer activity against human NCI-H226 cells after 48 hrs by sulforhodamine B assay; conditions: NCI-H226, 48 h; method in brief: as §1
# [30] = test system: RXF 393; experiment: Anticancer activity against human RXF393 cells after 48 hrs by sulforhodamine B assay; conditions: RXF 393, 48 h; method in brief: as §1
# [31] = test system: 786-0; experiment: Anticancer activity against human 786-0 cells after 48 hrs by sulforhodamine B assay; conditions: 786-0, 48 h; method in brief: as §1
# [32] = test system: HCT-116; experiment: Anticancer activity against human HCT116 cells after 48 hrs by sulforhodamine B assay; conditions: HCT-116, 48 h; method in brief: as §1
# [33] = test system: A549; experiment: Anticancer activity against human A549 cells after 48 hrs by sulforhodamine B assay; conditions: A549, 48 h; method in brief: as §1
# [34] = test system: OVCAR-4; experiment: Anticancer activity against human OVCAR4 cells after 48 hrs by sulforhodamine B assay; conditions: OVCAR-4, 48 h; method in brief: as §1
# [35] = test system: NCI-H23; experiment: Anticancer activity against human NCI-H23 cells after 48 hrs by sulforhodamine B assay; conditions: NCI-H23, 48 h; method in brief: as §1
# [36] = test system: OVCAR-5; experiment: Anticancer activity against human OVCAR5 cells after 48 hrs by sulforhodamine B assay; conditions: OVCAR-5, 48 h; method in brief: as §1
# [37] = test system: U-251; experiment: Anticancer activity against human U251 cells after 48 hrs by sulforhodamine B assay; conditions: U-251, 48 h; method in brief: as §3
# [38] = test system: UACC-62; experiment: Anticancer activity against human UACC62 cells after 48 hrs by sulforhodamine B assay; conditions: UACC-62, 48 h; method in brief: as §3
# [39] = test system: NCI-H460; experiment: Anticancer activity against human NCI-H460 cells after 48 hrs by sulforhodamine B assay; conditions: NCI-H460, 48 h; method in brief: as §1
# [40] = test system: NCI/ADR-RES; experiment: Anticancer activity against human NCI/ADR-RES cells after 48 hrs by sulforhodamine B assay; method in brief: as §1
# [41] = test system: MCF7; experiment: Anticancer activity against human MCF7 cells assessed as cell growth at 100 uM after 48 hrs by sulforhodamine B assay relative to control; conditions: MCF7, 48 h, read-out: Activity; method in brief: as §2
# [42] = test system: HCT-15; experiment: Anticancer activity against human HCT15 cells after 48 hrs by sulforhodamine B assay; conditions: HCT-15, 48 h; method in brief: as §1
# [43] = test system: SNB-19; experiment: Anticancer activity against human SNB19 cells after 48 hrs by sulforhodamine B assay; conditions: SNB-19, 48 h; method in brief: as §1
# [44] = test system: UACC-257; experiment: Anticancer activity against human UACC257 cells after 48 hrs by sulforhodamine B assay; conditions: UACC-257, 48 h; method in brief: as §3
# [45] = test system: CCRF-CEM; experiment: Anticancer activity against human CCRF-CEM cells after 48 hrs by sulforhodamine B assay; method in brief: as §1
# [46] = test system: NCI-H460; experiment: Anticancer activity against human NCI-H460 cells assessed as cell growth at 100 uM after 48 hrs by sulforhodamine B assay relative to control; conditions: NCI-H460, 48 h, read-out: Activity; method in brief: as §2
# [47] = test system: SN12C; experiment: Anticancer activity against human SN12C cells after 48 hrs by sulforhodamine B assay; method in brief: as §1
# [48] = test system: PC-3; experiment: Anticancer activity against human PC3 cells after 48 hrs by sulforhodamine B assay; conditions: PC-3, 48 h; method in brief: as §1
# [49] = test system: HT-29; experiment: Anticancer activity against human HT-29 cells after 48 hrs by sulforhodamine B assay; conditions: HT-29, 48 h; method in brief: as §1
# [50] = Anticancer activity against human […] cells after 48 hrs by sulforhodamine B assay; method in brief: as §1
# [51] = test system: HL-60(TB); experiment: Anticancer activity against human HL-60(TB) cells after 48 hrs by sulforhodamine B assay; conditions: HL-60, 48 h
# Method in brief: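 Run within the full 60-cell-line panel across a five-log dose range. GI50 was taken as the concentration causing 50% growth inhibition relative to untreated control cells.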
# [52] = test system: HCC 2998; experiment: Anticancer activity against human HCC2998 cells after 48 hrs by sulforhodamine B assay; conditions: HCC 2998, 48 h; method in brief: as §1
# [53] = test system: SR; experiment: Anticancer activity against human SR cells after 48 hrs by sulforhodamine B assay; method in brief: as §3
# [54] = test system: MOLT-4; experiment: Anticancer activity against human MOLT4 cells after 48 hrs by sulforhodamine B assay; conditions: MOLT-4, 48 h; method in brief: as §1
# [55] = test system: OVCAR-8; experiment: Anticancer activity against human OVCAR8 cells after 48 hrs by sulforhodamine B assay; conditions: OVCAR-8, 48 h; method in brief: as §1
# [56] = test system: MDA-MB-435; experiment: Anticancer activity against human MDA-MB-435 cells after 48 hrs by sulforhodamine B assay; conditions: MDA-MB-435, 48 h; method in brief: as §1
# [57] = test system: HOP-92; experiment: Anticancer activity against human HOP92 cells after 48 hrs by sulforhodamine B assay; conditions: HOP-92, 48 h; method in brief: as §1
# [58] = test system: TK-10; experiment: Anticancer activity against human TK10 cells after 48 hrs by sulforhodamine B assay; conditions: TK-10, 48 h; method in brief: as §3
compound,measurement,setting,value
Fc1cc(-c2nnc3n2N=C(c2ccc(Cl)cc2Cl)CS3)c(Cl)cc1Cl,GI50,[1],32.9 µM
same,GI50,[2],76.4 µM
same,GI50,[3],41.9 µM
same,GI50,[4],36.6 µM
same,GI50,[5],22.8 µM
same,GI50,[6],50.4 µM
same,GI50,[7],34.3 µM
same,GI50,[8],39.2 µM
same,growth at 100 µM,[9],76%
same,GI50,[10],58.5 µM
same,GI50,[11],37.5 µM
same,GI50,[12],49.5 µM
same,GI50,[13],50.8 µM
same,GI50,[14],17.7 µM
same,GI50,[15],33.6 µM
same,GI50,[16],47.5 µM
same,GI50,[17],26.6 µM
same,GI50,[18],66.6 µM
same,GI50,[19],35.9 µM
same,GI50,[20],40.2 µM
same,GI50,[21],> 100 µM
same,GI50,[22],31.3 µM
same,GI50,[23],33.7 µM
same,GI50,[24],36.8 µM
same,GI50,[25],36.4 µM
same,GI50,[26],48 µM
same,GI50,[27],60.2 µM
same,GI50,[28],44.2 µM
same,GI50,[29],36.5 µM
same,GI50,[30],51 µM
same,GI50,[31],47.1 µM
same,GI50,[32],25.4 µM
same,GI50,[33],58 µM
same,GI50,[34],> 100 µM
same,GI50,[35],82.5 µM
same,GI50,[36],> 100 µM
same,GI50,[37],56.2 µM
same,GI50,[38],24.9 µM
same,GI50,[39],37.3 µM
same,GI50,[40],30.8 µM
same,growth at 100 µM,[41],69%
same,GI50,[42],38.3 µM
same,GI50,[43],25.4 µM
same,GI50,[44],86 µM
same,GI50,[45],27.6 µM
same,growth at 100 µM,[46],32%
same,GI50,[47],56.4 µM
same,GI50,[48],39.2 µM
same,GI50,[49],40.5 µM
same,GI50,[50],25.3 µM
same,GI50,[51],> 100 µM
same,GI50,[52],35 µM
same,GI50,[53],> 100 µM
same,GI50,[54],75.1 µM
same,GI50,[55],57.3 µM
same,GI50,[56],24.4 µM
same,GI50,[57],54.2 µM
same,GI50,[58],77.3 µM
